A short description of assay [1]: Growth inhibition of patient derived CLL cells after 48 hrs by annexin V-FITC staining based flow cytometric analysis. In kind it is functional. As to conditions: Homo sapiens, CLL-CII. Put shortly: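 Freshly isolated primary CLL cells (10⁶/mL) in RPMI with 10% foetal calf serum, L-glutamine, penicillin and streptomycin, 37 °C, 5% CO₂, exposed to inhibitor for 48 h. Cells labelled with CD19-APC and annexin V-FITC; apoptosis quantified by flow cytometry in CD19+ cells. LD50 is the concentration killing 50% of CLL cells.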
On the technique in general: In flow cytometry, cells or beads pass a laser one at a time.

Assay [2] has as its target Vascular endothelial growth factor receptor 2 (Homo sapiens) (UniProt P35968). Kind of assay: Inhibition of recombinant human KDR 790 to end residues ) using myelin basic protein as substrate incubated for 40 mins by scintillation counting method. Put shortly:
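The 60-kinase diversity panel was run as a radiometric assay with ATP at each kinase's Km(app). Compound was tested at one fixed concentration across all kinases.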

The species entered for the next assay is Homo sapiens. In words: Selectivity index, ratio of Ki for inhibition of recombinant human full length CDK2/Cyclin A to Ki for inhibition of recombinant human full length CDK9/Cyclin T1. Put shortly:
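Ratio of apparent Ki values for the two CDK/cyclin complexes. Each Ki is derived from an IC50 (10-point radiometric dose-response, ATP at Km(app)) using the kinase's Km(ATP). The selectivity index is defined as Ki(CDK2)/Ki(CDK9).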

Assay [3] has as its system A2780. In words: Induction of apoptosis in human A2780 cells assessed as viable cells at 5 uM after 24 hrs by Annexin V-FITC/PI staining based flow cytometric analysis (reference value: 92%). In kind it is functional. Particulars: read-out: Activity. The essentials: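 A2780 cells cultured 24 h in medium alone or with varying inhibitor concentrations, then stained with FITC-annexin V/PI per kit protocol and analysed by flow cytometry. Run in triplicate and repeated at least twice; significance by one-way ANOVA, p < 0.01.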

The test system of assay [4] is A2780. In words: Induction of cell cycle arrest in human A2780 cells assessed as accumulation at pre-G1 phase at 1 uM after 24 hrs by propidium iodide staining based flow cytometric analysis (reference value: 1.2%). The format is functional.
For assay [5], the system named is A2780. Kind of assay: Induction of cell cycle arrest in human A2780 cells assessed as accumulation at pre-G1 phase at 2 uM after 24 hrs by propidium iodide staining based flow cytometric analysis (reference value: 1.2%). In kind it is functional.
Assay [6] deals with A2780. Kind of assay: Induction of cell cycle arrest in human A2780 cells assessed as accumulation at G1/G0 phase at 2 uM after 24 hrs by propidium iodide staining based flow cytometric analysis (reference value: 56.7%). The format is functional. Put shortly:
(§1)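 4 × 10⁵ A2780 cells cultured 24 h in medium alone or with varying inhibitor concentrations, harvested into hypotonic fluorochrome solution (0.1% sodium citrate, 0.1% Triton X-100, propidium iodide, 100 ug/ml RNase A), and DNA content analysed by flow cytometry. Representative of three independent experiments.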

Assay [7] relates to A2780. Kind of assay: Induction of cell cycle arrest in human A2780 cells assessed as accumulation at G1/G0 phase at 5 uM after 24 hrs by propidium iodide staining based flow cytometric analysis (reference value: 56.7%). In kind it is functional. Put shortly: as §1
In assay [8] the target is Cyclin-dependent kinase 9 (Homo sapiens) (UniProt P50750). In words: Inhibition of CDK9 in human A2780 cells assessed as reduction in RNAP2 phosphorylation at ser5 residues after 24 hrs by Western blot analysis. The format is cell-based. As to conditions: dose 0.5-5 µM. On the technique in general: A western blot detects proteins with antibodies after separation by electrophoresis.
Sequence of Cyclin-dependent kinase 9 (Homo sapiens) (P50750 whole entry): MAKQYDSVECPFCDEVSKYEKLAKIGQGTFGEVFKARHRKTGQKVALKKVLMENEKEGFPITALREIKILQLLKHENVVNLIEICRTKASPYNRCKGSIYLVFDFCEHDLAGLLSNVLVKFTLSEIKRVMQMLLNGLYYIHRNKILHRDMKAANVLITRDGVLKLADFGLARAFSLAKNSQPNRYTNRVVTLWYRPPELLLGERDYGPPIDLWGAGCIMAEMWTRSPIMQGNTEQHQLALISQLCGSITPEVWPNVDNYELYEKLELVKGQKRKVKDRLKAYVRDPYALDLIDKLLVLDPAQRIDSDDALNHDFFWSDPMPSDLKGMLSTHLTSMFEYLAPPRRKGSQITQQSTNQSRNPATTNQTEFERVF

For another assay, the system named is HCT-116. Kind of assay: Induction of apoptosis in human HCT-116 cells assessed as increase in p21 protein expression at 0.5 to 5 uM after 24 hrs by Western blot analysis. The format is functional, cell-based. Particulars: dose 0.5-5 µM.

The record followed here is ChEMBL document CHEMBL4819032, “Structure-based design of highly selective 2,4,5-trisubstituted pyrimidine CDK9 inhibitors as anti-cancer agents” (Eur J Med Chem, 2021).

Activity calls are given as the source filed them.

Sequence of Vascular endothelial growth factor receptor 2 (Homo sapiens) (P35968 whole entry): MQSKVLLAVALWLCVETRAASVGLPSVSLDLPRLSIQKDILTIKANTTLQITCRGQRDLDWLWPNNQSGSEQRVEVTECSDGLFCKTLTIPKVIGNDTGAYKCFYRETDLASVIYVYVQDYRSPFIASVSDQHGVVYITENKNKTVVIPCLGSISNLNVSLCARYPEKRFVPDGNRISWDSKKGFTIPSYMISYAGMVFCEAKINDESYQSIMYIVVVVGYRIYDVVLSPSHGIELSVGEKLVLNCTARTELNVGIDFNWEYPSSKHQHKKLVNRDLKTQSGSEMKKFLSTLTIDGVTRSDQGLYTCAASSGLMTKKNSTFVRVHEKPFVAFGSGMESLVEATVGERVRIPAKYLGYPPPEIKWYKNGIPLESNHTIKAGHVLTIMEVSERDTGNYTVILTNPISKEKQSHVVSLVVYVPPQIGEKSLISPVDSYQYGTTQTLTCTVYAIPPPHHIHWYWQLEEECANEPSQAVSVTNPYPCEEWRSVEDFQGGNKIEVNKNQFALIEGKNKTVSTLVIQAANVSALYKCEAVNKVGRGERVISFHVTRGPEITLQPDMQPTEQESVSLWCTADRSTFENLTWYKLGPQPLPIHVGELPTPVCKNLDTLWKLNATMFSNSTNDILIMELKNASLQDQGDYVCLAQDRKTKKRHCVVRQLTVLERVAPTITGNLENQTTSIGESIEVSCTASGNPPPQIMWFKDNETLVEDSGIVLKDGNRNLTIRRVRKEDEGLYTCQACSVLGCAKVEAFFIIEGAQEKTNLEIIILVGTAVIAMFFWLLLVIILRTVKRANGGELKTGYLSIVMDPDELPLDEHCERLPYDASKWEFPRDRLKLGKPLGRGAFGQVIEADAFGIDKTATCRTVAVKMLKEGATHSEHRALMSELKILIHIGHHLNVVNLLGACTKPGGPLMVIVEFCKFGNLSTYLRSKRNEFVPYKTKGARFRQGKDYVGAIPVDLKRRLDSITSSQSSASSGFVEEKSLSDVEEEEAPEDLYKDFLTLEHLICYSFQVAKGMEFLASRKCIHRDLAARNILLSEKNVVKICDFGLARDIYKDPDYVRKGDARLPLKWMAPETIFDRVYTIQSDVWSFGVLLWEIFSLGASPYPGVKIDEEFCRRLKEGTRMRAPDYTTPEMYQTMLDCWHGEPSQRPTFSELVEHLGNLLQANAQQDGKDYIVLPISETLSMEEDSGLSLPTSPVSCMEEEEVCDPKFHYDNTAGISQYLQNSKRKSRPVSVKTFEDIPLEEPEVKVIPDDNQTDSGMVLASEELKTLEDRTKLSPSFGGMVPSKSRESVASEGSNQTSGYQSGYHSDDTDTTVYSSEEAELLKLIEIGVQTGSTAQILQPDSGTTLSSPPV

As to `CNc1nc(C)c(-c2nc(Nc3cccc(N4CCN5CCC4CC5)c3)ncc2C)s1`, growth in assay [1] was halved (GI50) at 1500 nM. Moreover, the inhibition result in assay [2] is “Active”. Besides, in the assay listed under Homo sapiens, the Ratio Ki is 125. Besides, the viability at 5 µM with A2780 [3] is 22.6%. Besides, the Activity in the assay on A2780 [4] is 6.5%; in the assay on A2780 [5], 8.3%; in the assay with A2780 [6], 24.3%; in the assay on A2780 [7], 31.5%. Further, in assay [8], the inhibition entry was “Dose-Dependent Effect”. The result with HCT-116 was Active.
